This note sets out measurements from ChEMBL document CHEMBL3407337, “Molecular design, synthesis and biological research of novel pyridyl acridones as potent DNA-binding and apoptosis-inducing agents” (Eur J Med Chem, 2015).

Calls of active or inactive are those of the source. The rule behind the calls is not given here.

For assay [1], the system named is Calf thymus DNA. Description: Binding affinity to calf thymus DNA assessed as increase in DNA viscosity at 6 to 36 uM by viscosity method. It counts as nucleic-acid assay. Particulars: Bos taurus. In a few lines:
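ct DNA at 200 μM in Tris-HCl buffer, compound at 6–36 μM, viscometer held at 25.0 °C. Flow times read in triplicate and averaged. η = (t−t0)/t0; (η/η0)^1/3 plotted against the compound:DNA ratio.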

The test system of another assay is HeLa. Description: Antiproliferative activity against human HeLa cells after 48 hrs by MTT assay. It counts as functional, cell-based. In a few lines:
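Adherent lines seeded at 6×10^3 cells/well and allowed 12 h attachment. Media: NCI-H520 and HeLa RPMI-1640; HepG2, MCF-7, CNE-2, A375, A172 and U118-MG DMEM; U251 MEM-EBSS; all with 10% FBS, 37 °C, 5% CO2. Dosed 48 h at final 50, 25, 10, 1 and 0.1 μM. MTT 4 h, formazan dissolved in DMSO, A490. IC50 from the dose series.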

Assay [2] has as its system K562. Description: Antiproliferative activity against human K562 cells after 48 hrs by MTT assay. The format is functional, cell-based. The note with it: K562, 48 h. In a few lines:
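K562 suspension cells in RPMI-1640 with 10% FBS, 37 °C, 5% CO2. Seeded at 1.5×10^4 cells/well, exposed 48 h to final 50, 25, 10, 1 and 0.1 μM. MTT (5 mg/mL) added for 4 h at 37 °C. IC50 from the dose series.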

Assay [3] concerns K562. Description: Induction of apoptosis in human K562 cells assessed as cleavage of caspase-3 at 1 uM after 36 hrs by Western blot analysis. The format is functional, cell-based. In a few lines: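 K562 cells in 6 cm dishes treated 36 h at various concentrations. Cells lysed on ice for 0.5 h and spun at 20,000 g. Protein measured by BCA. Lysates run on 12% SDS-PAGE and transferred to PVDF. Membranes blocked in 5% milk and probed overnight at 4 °C with primary antibody against cleaved caspase-9, -7, -3, cleaved PARP or Bcl-XL.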

In assay [4] the test system is K562. Nature of the assay: Induction of apoptosis in human K562 cells assessed as early apoptotic cells at 0.5 uM after 48 hrs by annexin V/PI staining based flow cytometry (reference value: 3.89 %). The format is functional.
Assay [5] deals with Calf thymus DNA. Nature of the assay: Binding affinity to calf thymus DNA at 10 uM after 5 mins by UV-vis spectroscopy. It counts as nucleic-acid assay. Particulars: Bos taurus. In outline: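 Compound in 5 mM Tris-HCl, 50 mM NaCl, pH 7.2, titrated with ct DNA at 0–30 μM (bp). Incubated 5 min before reading. Absorbance at 425 nm followed. Kb taken as slope/intercept of [DNA]/(εa−εf) versus [DNA]. ct DNA quantified with ε260 6600 M⁻¹cm⁻¹.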

Assay [6] concerns K562. Description: Induction of apoptosis in human K562 cells assessed as early apoptotic cells at 0.05 uM after 48 hrs by annexin V/PI staining based flow cytometry (reference value: 3.89 %). It counts as functional.
The subject of assay [7] is K562. Nature of the assay: Induction of apoptosis in human K562 cells assessed as loss of mitochondrial membrane potential at 1 uM after 24 hrs by JC-1 staining based fluorescence microscopy. The format is functional, cell-based. In a few lines: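 K562 cells exposed to 1 μM for 24 h. Stained with a JC-1 kit and viewed by fluorescence microscopy (red aggregates versus green monomers). Untreated cells served as blank; CCCP at 10 μM as positive control.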

Assay [8] concerns K562. Nature of the assay: Induction of apoptosis in human K562 cells assessed as early apoptotic cells at 1 uM after 48 hrs by annexin V/PI staining based flow cytometry (reference value: 3.89 %). The format is functional.

Take `Cc1cccc2c(=O)c3c(NCc4ccncc4)ccc(C(=O)NCCN(C)C)c3[nH]c12`: the outcome in the assay on Calf thymus DNA [1], in the assay with K562 [3] and in the assay on K562 [7] was Active. For the same compound, the values for the IC50 with HeLa and in the assay with K562 [2] were 3790 nM and 460 nM, respectively. Besides, the values for the Activity with K562 [4], with K562 [6] and in the assay on K562 [8] were 23.13%, 8.98% and 27.06%, respectively. The same compound came in with a Kb in the assay on Calf thymus DNA [5] of 5.1 ×10⁴ /M.
